Screening data deposited in PubChem BioAssay by several laboratories.
Many of the other results were omitted from the sample, so hits are more common in it than they were.
UPR XBP1 act: activators of adaptive XBP1 UPR arm, primary screen, cell-based, CHO-XBP1 luciferase reporter, luminescence, uHTS; IRE1-XBP1 UPR activation; percent of tunicamycin response, DMSO as zero; activation, % at 20 µM; 330,000 tested, 0.33% active;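 active = versus positive control, 20 µM dose yields 30% or more activation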;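 also: 100% = tunicamycin at 10 µg/mL and 0% = DMSO only wells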
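Material: CHO-XBP1 cells stably carrying IRE1-XBP1-driven luciferase reporter | Medium: F12 with 10% serum | Compound dosing: 20 µM single concentration, DMSO 1% | Incubation: Overnight seeding at 37 °C, 6 h compound treatment at 37 °C | Detection: Steady-Glo luminescence read | Read-out basis: % activation of reporter signal versus tunicamycin and DMSO controls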
Cardio protect: cardioprotection against H2O2-induced cell death, primary screen, uHTS, H9c2 cells, ATPLite luminescence; H9c2 cardiomyocytes, H2O2 injury protection, 2 h; protection from H2O2 cell death, % at 20 µM; 360,000 tested, 0.63% active;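 active = compounds giving at least 50% protection of heart cells from peroxide-induced death in the single-dose screen, raw or plate-pattern-corrected value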;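 also: 0% = DMSO wells with peroxide and 100% = DMSO wells without peroxide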
UPR CHOP act: activators of apoptotic CHOP UPR arm, primary screen, cell-based, CHO-CHOP luciferase reporter, luminescence, uHTS; activation, % at 10 µM; UPR activation; percent of tunicamycin response over DMSO baseline; AID 449763, 2010; 330,000 tested, 0.34% active;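 active = at 10 µM dose, activation of 40% or more, normalized to positive control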;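 also: 100% = tunicamycin at 10 µg/mL and 0% = DMSO alone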
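System: CHO CHOP reporter cells. Amount: 500 cells per well. Buffer or medium: F12 medium, 10% FBS. Compound dosing: one dose, 10 µM in 0.5% DMSO. Incubation: 6 h compound exposure at 37 °C after overnight seeding. Technique: Steady-Glo luciferase luminescence. Benchmarks: tunicamycin and DMSO controls.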
iPSC survival up: enhancers of single-cell hiPSC survival, primary screen, ATPlite luminescence | 360,000 tested, 0.044% active | 100% = ROCK inhibitor wells, 0% = DMSO | survival enhancement, % at 20 µM | AID 602274, 2012; in the data active = survival enhancement above about 18%;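 also: cells exposed to compounds for 16 hours before the ATP read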
CHOP inh: inhibitors of CHOP promoter induction, primary screen, cell-based, unfolded protein response, luciferase reporter | 220,000 tested, 3.8% active | AID 2732, 2010 | CHO-K1 CHOP-promoter luciferase, tunicamycin-induced, 15-18 h | inhibition, % at 10 µM;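 active = compounds that reduced the stress-induced luciferase reporter signal by more than about 70% of percent inhibition, limit read from the data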;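 also: 0% = tunicamycin plus vehicle and 100% = wells without tunicamycin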
* = called active by the depositor; · = no result given.

SMILES | UPR XBP1 act | Cardio protect | UPR CHOP act | iPSC survival up | CHOP inh
O=C(COc1ccc(Cl)cc1Cl)NCCCCc1ccccc1 | -1.0 | -6.6 | 2.8 | -4.0 | 84.8*
O=C(O)c1nn(CC(=O)N(C2CCCCC2)C2CCCCC2)c(=O)c2ccccc12 | -3.2 | 39.8 | 2.5 | 4.1 | 93.4*
CC(C)C[C@H]1CN(CCCC[C@H]2CNC(=O)C(=O)N2CCC2CCCCC2)C(=O)C(=O)N1CC1CCCCC1 | · | · | · | -1.1 | ·
Cc1sc2nc3c4ccccc4c(NCc4ccco4)nn3c(=O)c2c1C | -11.9 | 20.8 | -1.3 | 3.6 | -33.2
CCc1nnc(NC(=O)c2ccc(S(=O)(=O)N3CCCC3)cc2)s1 | 3.1 | 4.9 | 0.3 | -0.1 | ·
CCCC(=O)N1CCCC(c2cc(C(=O)Nc3ccccc3)no2)C1 (stereo not given) | · | -21.2 | · | -4.4 | ·
C[C@H]1CN([C@@H](C)CO)C(=O)c2cc(Br)cnc2O[C@H]1CN(C)Cc1ccccc1C(=O)O | · | -4.5 | · | -1.5 | ·
O=C(CN1CCN(c2cnn(-c3ccccc3)c(=O)c2Cl)CC1)NC1CCS(=O)(=O)C1 (stereo not given) | -2.7 | 5.0 | 0.3 | -0.5 | ·
COc1ccc(NC(=O)Cn2c(-c3ccccc3)cn(-c3ccc(C)cc3)c2=O)cc1 | 0.2 | -2.7 | 1.5 | -1.9 | 72.1*
CCOC(=O)c1c(C)nc2sc3c(=O)n(-c4ccc(OC)cc4)nnc3c2c1-c1ccc(OC)cc1 | 0.7 | 20.5 | 2.5 | 4.5 | -19.4
Cc1ccsc1/C=N/Nc1nc(Cl)c(Cl)cc1Cl | 1.4 | 1.4 | 4.4 | -0.3 | 43.5
O=C(CCN1CCN(c2ccccc2)CC1)N/N=C/c1ccccc1O | -1.2 | 55.1* | -0.9 | 0.7 | 47.6
O=C(N[C@@H](Cc1ccccc1)C(=O)OCc1ccccc1)c1nc[nH]c1C(=O)N1CCc2ccccc2C1 | -0.9 | -24.7 | -0.6 | 0.8 | -7.0
CCOc1ccccc1NC(=O)Cn1[nH]c(=O)c2ccccc2c1=O | 1.9 | 11.8 | 0.3 | 0.1 | 1.8
Cc1cc(S(=O)(=O)Nc2ccc(C(=O)NC3CC3)cc2)ccc1F | · | 0.4 | · | 1.0 | ·
Cc1cc(=O)oc(C)c1C(=O)OCC(=O)c1ccc2ccccc2c1 | -3.0 | -2.6 | -0.7 | -0.6 | 70.9*
CCN(CC(=O)Nc1ccc2c(c1)OCCO2)C(=O)C(C)Oc1ccc(F)cc1 (stereo not given) | · | -3.9 | · | -0.5 | ·
CCC(C)Oc1cc(-c2ccnc(Nc3cccc(Cl)c3)n2)ccn1 (stereo not given) | -6.2 | -15.7 | -2.3 | 0.2 | 93.0*
O=[N+]([O-])c1ccc(NCCCNS(=O)(=O)c2ccc(Cl)cc2)c(Cl)c1 | -0.1 | -21.9 | 0.6 | 2.7 | 81.7*
O=C(Nc1ccc(Br)cc1)C(c1ccccc1)c1ccccc1 | -0.1 | -4.6 | 0.4 | -2.1 | 83.2*
COc1nc(N2CCCCCC2)nc(N2CCCCCC2)n1 | 3.0 | -14.4 | -2.0 | -0.5 | 87.5*
CCn1c(=O)c(C(=O)Nc2ccccn2)c(O)c2ccccc21 | -0.2 | -10.5 | 0.3 | -1.4 | 81.4*
O=C(COc1ccc(Br)cc1Cl)NC1CCCCC1 | 0.4 | -9.8 | 3.3 | -1.0 | 70.9*
CC(C)c1cc(Br)ccc1OCCCN1C(=O)NC(C)(C)C1=O | 0.9 | -1.8 | 0.3 | -1.4 | 73.0*
COc1cc(C(=O)Nc2ccccc2C(=O)Nc2ccccn2)cc(OC)c1OC | 1.0 | 60.2* | -0.2 | 0.0 | ·
SMILES | UPR XBP1 act | Cardio protect | UPR CHOP act | iPSC survival up | CHOP inh
CCOC(=O)C1CCCN(Cc2c(Cl)cccc2Cl)C1 (stereo not given) | -1.1 | 2.6 | -1.3 | -1.1 | 70.6*
COc1cccc(CNc2nc(NC(C)C)nc3ccsc23)c1 | · | -11.7 | · | 1.0 | ·
CN(C(=O)CSc1nnc(CN2CCCC2)n1Cc1ccccc1)c1ccccc1 | 0.0 | 4.8 | 1.2 | -0.4 | ·
CNc1cc(-c2cccc(C(=O)N3CCOCC3)c2)ncn1 | · | 5.4 | · | -1.2 | ·
CN(C)c1ccnc(Nc2ccccc2)c1C#N | -3.5 | 5.5 | -2.5 | 1.0 | 10.9
O=C(NCC1CCCO1)C(=O)N/N=C/c1ccc(OCc2ccccc2Cl)cc1 (stereo not given) | -0.3 | 14.7 | 3.6 | -1.7 | ·
N#Cc1c(N)nc2c(c1-c1ccccc1)CCCC2 | 2.6 | 1.1 | 0.2 | -1.1 | 26.6
Cc1cccc(NC(=O)Cn2c(O)c(N=NC(=O)c3ccccc3O)c3ccccc32)c1 | -0.5 | 3.5 | 5.3 | -1.2 | 82.9*
CC1=C(C(=O)N(C(C)C)C(C)C)CC(CC(=O)NC(c2ccccc2)c2ccccc2)C(=O)N1Cc1ccc(C(C)(C)C)cc1 (stereo not given) | · | -1.5 | · | 1.1 | ·
O=C(Cc1cccc2ccccc12)N/N=C1\CCCc2ccccc21 | -2.9 | -11.3 | 0.7 | -2.3 | 91.8*
COc1ccc(C(=O)N/N=C/c2ccccn2)cc1OC | 2.1 | 17.0 | 1.9 | 0.1 | 23.1
CCOC(=O)/C=c1\s/c(=C\c2ccc3c(c2)OCCO3)c(=O)n1CC(=O)NCC1CCCO1 (stereo not given) | 0.9 | 20.9 | 0.3 | -3.1 | 86.2*
CCCCCCCCNc1ncnc2ccccc12 | -4.2 | -23.4 | 7.6 | 0.1 | 80.8*
CCCCN1C(=O)C(CC(=O)NCCN2CCOCC2)CC(C(=O)N(C(C)C)C(C)C)=C1C (stereo not given) | · | -7.7 | · | 2.2 | ·
NS(=O)(=O)c1ccc(CCNC(=O)COC(=O)CCc2c[nH]c3ccccc23)cc1 | -1.1 | 3.3 | -2.2 | 0.8 | ·
Cc1c(CC(C)(C)C(=O)O)n(Cc2ccc(Cl)cc2)c2ccc(F)cc12 | · | · | · | · | -2.9
S=C(NCCSCc1ccc(Cl)cc1)Nc1ccccc1 | -0.7 | -8.2 | -1.3 | -2.1 | 80.3*
C=CCNc1nc(N)c(C(=C(C#N)C#N)c2ccc(Br)cc2)s1 | -2.0 | 55.9* | -0.1 | -0.4 | 81.4*
O=C(/C=C/c1ccc(O)c([N+](=O)[O-])c1)c1ccc2ccccc2c1 | 6.3 | -13.6 | 4.6 | 0.7 | ·
COc1ccc(C2CC(O)(c3ccccc3)Oc3cc(OC)cc(OC)c32)cc1 (stereo not given) | 2.0 | -2.3 | -0.4 | -1.1 | 84.8*
O=C(CCn1nc(-c2ccccc2)c2ccccc2c1=O)N1CCN(c2ccccc2)CC1 | 0.2 | 52.9* | -1.2 | -0.3 | 17.8
Cc1ccc(C)c(NC(=O)CN(C)C(=O)[C@@H](NC(N)=O)C(C)C)c1 | -3.4 | 6.2 | -2.1 | 0.5 | 7.1
Cc1cccc(C)c1Cn1c(C)c(C(=O)NCc2ccc([N+](=O)[O-])cc2)sc1=O | · | -1.8 | · | -3.1 | ·
Cc1nn(-c2ccc(C(=O)Nc3nnc(C4CC4)s3)cc2)c(C)c1Cl | -2.5 | -12.7 | 3.0 | 0.6 | 72.9*
O=C(N/N=C/C=C\c1ccco1)c1ccccn1 | 2.0 | 15.0 | 6.4 | 0.3 | -41.3
CCOc1ccc2nc(NC(=O)CN3CCC(n4nnc5cc(F)ccc54)CC3)sc2c1 | 3.0 | 69.9* | 3.2 | 1.4 | 48.6
COc1cccc(/C=N/NC(=O)CNC(=O)CCc2ccccc2)c1O | 2.1 | 35.5 | -0.1 | -0.4 | 36.1
